In article PMC3031457 (Anti-cancer drugs, 2009):
Like-named read-outs stand apart in the source and are kept apart here. Marks after values point to notes of the source that are not given here.

Columns and labels:
Panc-1 [1] = assay: Cell viability assay; format: cell-based, human; conditions: read-out: IC50 (μM) Panc-1
Procedure, shortened: (§1)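 Cells were grown in RPMI-1640 with 10% FBS, pyruvate, HEPES, glutamine and antibiotics at 37°C, 5% CO2, and seeded at 6000 cells/well. After 24 h adherence, half the medium was replaced with serially diluted test compound, 5-fluorouracil, or methanol-containing medium. Exposure lasted 72 h. MTT (5 mg/ml solution) was then added for 3 h at 37°C, formazan dissolved in HCl-acidified isopropanol, and absorbance read at 570 nm.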

AsPC-1 [2] = assay: Cell viability assay; format: cell-based, human; conditions: read-out: IC50 (μM) AsPC-1
Procedure, shortened: as §1

BxPC-3 [3] = assay: Cell viability assay; format: cell-based, human; conditions: read-out: IC50 (μM) BxPC-3
Procedure, shortened: as §1

MIA PaCa2 [4] = assay: Cell viability assay; format: cell-based, human; conditions: read-out: IC50 (μM) MIA PaCa2
Procedure, shortened: as §1

topoisomerase II = topoisomerase II (Homo sapiens, UniProt P11388); assay: Decatenation reaction of kinetoplast DNA; format: biochemical; conditions: for inhibition at 25 µg/mL: read-out: % Inhibition topoisomeraseII; for topoisomerase II inhibition (in words) / % Inhibition topoisomeraseII: 25 μg/ml; for % Inhibition topoisomeraseII: decatenation of kinetoplast DNA, 30 minutes
Procedure, shortened: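 A commercial kit assay was used: 0.2 μg kinetoplast DNA plus 1 U topoisomerase II in ATP/MgCl2/DTT buffer, 20 μl reactions. Test compound was added at 5 or 25 μg/ml (methanol vehicle); 100 μM etoposide in DMSO served as positive control. Reactions ran 30 min at 37°C, were stopped with Sarkosyl loading dye, and resolved on 1% agarose with ethidium bromide. Gel densitometry was used; seven experiments, SEM, Student's t test.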

AsPC-1 cells = assay: Cell cycle analysis by flow cytometry; format: cell-based, human; conditions: 48 hours
Procedure, shortened: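 AsPC-1 cells were trypsinized into 6-well plates and allowed to adhere for 24 h. They were then exposed for 48 h to test compound at 5 or 25 μg/ml, methanol vehicle, medium alone, or 100 nM paclitaxel as positive control. Cells were fixed in ice-cold ethanol (−20°C, 1 h) and stained with propidium iodide plus RNase A (30 min, 37°C) for flow cytometry. Run 3 times.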

[5] = tested on: genomic salmon testes DNA; assay: DNA intercalation assay; format: binding; conditions: for % DNA intercalation: 25 μg/ml, ethidium bromide displacement; for DNA intercalation (in words): 5 and 25 μg/ml
Procedure, shortened: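 Genomic salmon testes DNA (0.5 μg) was equilibrated with 1.27 μM ethidium bromide for 30 min at room temperature. Test compound (5 or 25 μg/ml), methanol vehicle, 1 μM doxorubicin (positive control) or 100 μM etoposide (negative control) was added for a further 30 min. Ethidium displacement was read as a fluorescence decrease (ex 340, em 590 nm). Mean of 3 experiments ± standard deviation.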

Vero = assay: Cell viability assay; format: cell-based, African green monkey; conditions: read-out: IC50 (μM) Vero; MTT, 72 hours, n=4 ± SE; normal cell line
Procedure, shortened: as §1

Panc-1 [6] = conditions: read-out: IC50 (μM) Panc-1; ref Li et al ([14]); cited from earlier work
AsPC-1 [7] = conditions: read-out: IC50 (μM) AsPC-1; ref Li et al ([14]); cited from earlier work
BxPC-3 [8] = conditions: read-out: IC50 (μM) BxPC-3; ref Li et al ([14]); cited from earlier work
MIA PaCa2 [9] = conditions: read-out: IC50 (μM) MIA PaCa2; ref Li et al ([14]); cited from earlier work
[10] = tested on: Panc-1, AsPC-1, BxPC-3, and MIA-PaCa2; assay: Cell viability assay; format: cell-based, human; conditions: read-out: IC50 in all pancreatic cell lines
Procedure, shortened: as §1

Sequence of topoisomerase II (P11388 whole entry): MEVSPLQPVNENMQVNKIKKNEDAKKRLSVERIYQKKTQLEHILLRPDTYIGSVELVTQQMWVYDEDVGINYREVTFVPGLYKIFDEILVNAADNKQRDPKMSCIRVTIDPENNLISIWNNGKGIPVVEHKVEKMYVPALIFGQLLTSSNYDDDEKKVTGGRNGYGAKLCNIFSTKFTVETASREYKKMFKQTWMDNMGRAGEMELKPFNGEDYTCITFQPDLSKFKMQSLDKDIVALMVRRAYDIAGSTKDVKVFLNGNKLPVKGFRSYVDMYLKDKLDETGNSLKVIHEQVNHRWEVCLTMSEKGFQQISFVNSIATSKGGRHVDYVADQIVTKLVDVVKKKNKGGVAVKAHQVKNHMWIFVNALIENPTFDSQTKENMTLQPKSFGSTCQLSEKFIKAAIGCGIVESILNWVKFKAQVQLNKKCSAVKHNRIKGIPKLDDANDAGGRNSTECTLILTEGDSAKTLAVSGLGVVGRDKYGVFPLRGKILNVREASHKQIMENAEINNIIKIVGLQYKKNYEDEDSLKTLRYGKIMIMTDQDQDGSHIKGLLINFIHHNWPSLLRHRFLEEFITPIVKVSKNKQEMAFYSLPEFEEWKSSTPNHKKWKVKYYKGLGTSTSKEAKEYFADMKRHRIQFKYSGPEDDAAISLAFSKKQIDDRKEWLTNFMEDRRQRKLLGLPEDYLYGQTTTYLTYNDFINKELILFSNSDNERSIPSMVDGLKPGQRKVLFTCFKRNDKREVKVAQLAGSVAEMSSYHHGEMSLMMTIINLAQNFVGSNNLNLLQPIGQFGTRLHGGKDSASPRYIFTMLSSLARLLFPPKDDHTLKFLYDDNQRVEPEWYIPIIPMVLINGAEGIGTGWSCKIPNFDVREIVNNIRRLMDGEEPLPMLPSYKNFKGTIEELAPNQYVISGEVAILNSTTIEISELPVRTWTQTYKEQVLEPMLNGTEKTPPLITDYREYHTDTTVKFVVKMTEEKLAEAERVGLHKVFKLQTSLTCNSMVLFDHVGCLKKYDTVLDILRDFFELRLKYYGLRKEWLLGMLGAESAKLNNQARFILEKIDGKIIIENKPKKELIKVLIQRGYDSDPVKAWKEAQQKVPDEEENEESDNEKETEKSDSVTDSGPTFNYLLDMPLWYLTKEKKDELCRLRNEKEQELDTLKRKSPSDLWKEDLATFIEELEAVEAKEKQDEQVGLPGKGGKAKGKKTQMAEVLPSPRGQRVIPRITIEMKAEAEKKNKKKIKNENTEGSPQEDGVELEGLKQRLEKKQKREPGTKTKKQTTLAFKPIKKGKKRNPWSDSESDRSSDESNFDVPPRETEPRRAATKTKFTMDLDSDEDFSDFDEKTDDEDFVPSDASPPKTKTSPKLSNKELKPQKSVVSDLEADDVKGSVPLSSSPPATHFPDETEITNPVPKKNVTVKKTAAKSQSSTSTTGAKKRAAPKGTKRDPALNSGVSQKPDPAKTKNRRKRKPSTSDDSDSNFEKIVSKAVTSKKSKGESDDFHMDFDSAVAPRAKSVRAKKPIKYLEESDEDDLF

O=c1[nH]cc(F)c(=O)[nH]1 [5-Fluorouracil, 5-fluorouracil, reference compound]
IC50 (Panc-1 [1]; Homo sapiens, PANC-1, 72 h): 5.73 ± 0.682 µM | IC50 (AsPC-1 [2]; Homo sapiens, ASPC1, 72 h): > 38.4 µM | IC50 (BxPC-3 [3]; Homo sapiens, BXPC-3, 72 h): 5.56 ± 1.64 µM | IC50 (MIA PaCa2 [4]; Homo sapiens, MIA PaCa-2, 72 h): 8.31 ± 0.357 µM

CSc1c2c3c(n1C)C(=O)C(=O)C(Cl)=C3NCC2 [Batzelline A]
IC50 (Panc-1 [1]; Homo sapiens, PANC-1, 72 h): > 17.7 µM | IC50 (AsPC-1 [2]; Homo sapiens, ASPC1, 72 h): > 17.7 µM | IC50 (BxPC-3 [3]; Homo sapiens, BXPC-3, 72 h): > 17.7 µM | IC50 (MIA PaCa2 [4]; Homo sapiens, MIA PaCa-2, 72 h): > 17.7 µM | inhibition at 25 µg/mL (topoisomerase II): 58% | Cell cycle arrest (AsPC-1 cells; 5 μg/ml, data not shown): S-phase cell cycle arrest | Cell cycle arrest (AsPC-1 cells; 25 μg/ml): S phase | % DNA intercalation [5]: 18% | DNA intercalation (in words) [5]: no DNA intercalation

CSC1=Nc2c(O)c(O)c(Cl)c3c2=C1CCN=3 [Batzelline B]
IC50 (Panc-1 [1]; MTT, 72 hours, n=4 ± SE): > 18.6 µM | IC50 (AsPC-1 [2]; MTT, 72 hours, n=4 ± SE): > 18.6 µM | IC50 (BxPC-3 [3]; MTT, 72 hours, n=4 ± SE): > 18.6 µM | IC50 (MIA PaCa2 [4]; MTT, 72 hours, n=4 ± SE): > 18.6 µM | IC50 (Vero): > 18.6 µM | topoisomerase II inhibition (in words) (topoisomerase II): significantly inhibited topoisomerase II activity | % Inhibition topoisomeraseII (topoisomerase II): 63 ^* % | Cell cycle arrest (AsPC-1 cells; 5 μg/ml, data not shown): did not have an effect | Cell cycle arrest (AsPC-1 cells; 25 μg/ml): S phase | % DNA intercalation [5]: 21%

Nc1ccn([C@@H]2O[C@H](CO)[C@@H](O)C2(F)F)c(=O)n1 [Gemcitabine, gemcitabine]
IC50 (Panc-1 [6]): 7.2 µM | IC50 (AsPC-1 [7]): > 250 µM | IC50 (BxPC-3 [8]): > 250 µM | IC50 (MIA PaCa2 [9]): 14.5 µM

CSc1c2c3c(n1C)C(=O)C(N)=C(Cl)C3=NCC2 [Isobatzelline A]
IC50 (Panc-1 [1]; MTT, 72 hours, n=4 ± SE): 9.37 ± 0.536 µM | IC50 (AsPC-1 [2]; MTT, 72 hours, n=4 ± SE): 1.74 ± 0.415 µM | IC50 (BxPC-3 [3]; MTT, 72 hours, n=4 ± SE): 2.39 ± 0.218 µM | IC50 (MIA PaCa2 [4]; MTT, 72 hours, n=4 ± SE): 4.34 ± 0.22 µM | IC50 (Vero): > 17.7 µM | topoisomerase II inhibition (in words) (topoisomerase II): significantly inhibited topoisomerase II activity | % Inhibition topoisomeraseII (topoisomerase II): 36 ^* % | Cell cycle arrest (AsPC-1 cells; 5 μg/ml, data not shown): S-phase cell cycle arrest | Cell cycle arrest (AsPC-1 cells; 25 μg/ml): S phase | % DNA intercalation [5]: 54 ^** % | DNA intercalation (in words) [5]: significant intercalation into DNA | IC50 ([10]; MTT, 72 hours): < 10 µM

Cn1cc2c3c1C(=O)C(N)=C(Cl)C3=NCC2 [Isobatzelline C]
IC50 (Panc-1 [1]; Homo sapiens, PANC-1, 72 h): 9.98 ± 0.384 µM | IC50 (AsPC-1 [2]; Homo sapiens, ASPC1, 72 h): 1.72 ± 0.168 µM | IC50 (BxPC-3 [3]; Homo sapiens, BXPC-3, 72 h): 1.31 ± 0.185 µM | IC50 (MIA PaCa2 [4]; Homo sapiens, MIA PaCa-2, 72 h): 2.34 ± 0.0977 µM | inhibition at 25 µg/mL (topoisomerase II): 27% | Cell cycle arrest (AsPC-1 cells; 5 μg/ml, data not shown): S-phase cell cycle arrest | Cell cycle arrest (AsPC-1 cells; 25 μg/ml): S phase | % DNA intercalation [5]: 56 ^** % | IC50 ([10]; Homo sapiens, 72 h): < 10 µM

CSc1c2ccnc3c2c(n1C)C(=O)C(N)=C3Cl [Isobatzelline D]
IC50 (Panc-1 [1]; MTT, 72 hours, n=4 ± SE): 5.72 ± 0.253 µM | IC50 (AsPC-1 [2]; MTT, 72 hours, n=4 ± SE): 1.48 ± 0.187 µM | IC50 (BxPC-3 [3]; MTT, 72 hours, n=4 ± SE): 1.48 ± 0.18 µM | IC50 (MIA PaCa2 [4]; MTT, 72 hours, n=4 ± SE): 2.67 ± 0.295 µM | IC50 (Vero): 15.7 ± 1.17 µM | % Inhibition topoisomeraseII (topoisomerase II): 26% | Cell cycle arrest (AsPC-1 cells; 5 μg/ml, data not shown): S-phase cell cycle arrest | Cell cycle arrest (AsPC-1 cells; 25 μg/ml): S phase | % DNA intercalation [5]: 47 ^** % | IC50 ([10]; MTT, 72 hours): < 10 µM

Cn1cc2ccnc3c2c1C(=O)C(N)=C3Cl [Isobatzelline E]
IC50 (Panc-1 [1]; MTT, 72 hours, n=4 ± SE): > 21.5 µM | IC50 (AsPC-1 [2]; MTT, 72 hours, n=4 ± SE): > 21.5 µM | IC50 (BxPC-3 [3]; MTT, 72 hours, n=4 ± SE): > 21.5 µM | IC50 (MIA PaCa2 [4]; MTT, 72 hours, n=4 ± SE): > 21.5 µM | IC50 (Vero): > 21.5 µM | topoisomerase II inhibition (in words) (topoisomerase II): significantly inhibited topoisomerase II activity | % Inhibition topoisomeraseII (topoisomerase II): 95 ^* % | Cell cycle arrest (AsPC-1 cells; 5 μg/ml, data not shown): did not have an effect | DNA intercalation (in words) [5]: significant intercalation into DNA

N=C1C(Cl)=C(N)C(=O)c2[nH]cc(C(O)CO)c21 (centres unmarked) [Secobatzelline A]
IC50 (Panc-1 [1]; Homo sapiens, PANC-1, 72 h): 10.4 ± 1.16 µM | IC50 (AsPC-1 [2]; Homo sapiens, ASPC1, 72 h): 3.62 ± 0.801 µM | IC50 (BxPC-3 [3]; Homo sapiens, BXPC-3, 72 h): 4.09 ± 0.146 µM | IC50 (MIA PaCa2 [4]; Homo sapiens, MIA PaCa-2, 72 h): 5.63 ± 0.739 µM | topoisomerase II inhibition (in words) (topoisomerase II): significantly inhibited topoisomerase II activity | inhibition at 25 µg/mL (topoisomerase II): 61% | Cell cycle arrest (AsPC-1 cells; 5 μg/ml, data not shown): S-phase cell cycle arrest | Cell cycle arrest (AsPC-1 cells; 25 μg/ml): S phase | DNA intercalation (in words) [5]: significant intercalation into DNA | IC50 ([10]; Homo sapiens, 72 h): < 10 µM

NC1=C(Cl)C(=O)c2c(C(O)CO)c[nH]c2C1=O (centres unmarked) [Secobatzelline B]
IC50 (Panc-1 [1]; Homo sapiens, PANC-1, 72 h): 17.4 ± 0.281 µM | IC50 (AsPC-1 [2]; Homo sapiens, ASPC1, 72 h): > 19.5 µM | IC50 (BxPC-3 [3]; Homo sapiens, BXPC-3, 72 h): > 19.5 µM | IC50 (MIA PaCa2 [4]; Homo sapiens, MIA PaCa-2, 72 h): > 19.5 µM | topoisomerase II inhibition (in words) (topoisomerase II): no DNA intercalation or topoisomerase II inhibition | inhibition at 25 µg/mL (topoisomerase II): 13% | Cell cycle arrest (AsPC-1 cells; 5 μg/ml, data not shown): did not have an effect | Cell cycle arrest (AsPC-1 cells; 25 μg/ml): S phase | DNA intercalation (in words) [5]: no DNA intercalation
